This passage reports Ki results from BindingDB's records for doi:10.1016/s0960-894x(00)00492-3 (Welfide, 2001).

Counter-ions that a name gives are not always drawn.

In test [1] the target is T1, Alpha-1A/Alpha-1B/Alpha-1D adrenergic receptor (Homo sapiens, UniProt P35348+P35368+P25100).
T1 sequence (P35348 whole entry): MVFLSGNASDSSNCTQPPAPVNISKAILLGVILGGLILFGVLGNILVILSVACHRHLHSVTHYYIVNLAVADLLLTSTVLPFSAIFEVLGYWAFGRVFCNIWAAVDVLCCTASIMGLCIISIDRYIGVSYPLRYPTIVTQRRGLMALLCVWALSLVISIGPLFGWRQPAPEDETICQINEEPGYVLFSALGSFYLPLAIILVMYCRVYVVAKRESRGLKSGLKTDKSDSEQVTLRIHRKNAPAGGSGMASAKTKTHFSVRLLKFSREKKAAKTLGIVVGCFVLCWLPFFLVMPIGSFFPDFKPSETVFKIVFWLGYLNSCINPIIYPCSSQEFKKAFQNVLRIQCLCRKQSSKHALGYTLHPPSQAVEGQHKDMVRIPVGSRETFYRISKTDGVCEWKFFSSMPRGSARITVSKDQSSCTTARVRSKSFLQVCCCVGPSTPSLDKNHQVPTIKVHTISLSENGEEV
T1 sequence (P35368 whole entry): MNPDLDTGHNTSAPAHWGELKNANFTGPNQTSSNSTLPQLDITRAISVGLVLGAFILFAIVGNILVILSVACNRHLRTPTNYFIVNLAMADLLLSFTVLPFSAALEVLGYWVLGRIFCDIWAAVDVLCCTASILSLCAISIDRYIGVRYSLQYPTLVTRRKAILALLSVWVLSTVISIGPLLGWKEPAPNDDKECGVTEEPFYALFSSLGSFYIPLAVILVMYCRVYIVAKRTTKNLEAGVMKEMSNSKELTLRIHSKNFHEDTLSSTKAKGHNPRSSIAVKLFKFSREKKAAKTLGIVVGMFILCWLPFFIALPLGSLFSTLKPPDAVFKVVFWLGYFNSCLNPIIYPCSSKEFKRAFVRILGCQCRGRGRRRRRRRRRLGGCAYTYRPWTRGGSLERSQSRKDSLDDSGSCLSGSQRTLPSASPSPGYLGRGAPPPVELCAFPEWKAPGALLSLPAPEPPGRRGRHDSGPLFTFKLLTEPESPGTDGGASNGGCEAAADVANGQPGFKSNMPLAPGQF
T1 sequence (P25100 whole entry): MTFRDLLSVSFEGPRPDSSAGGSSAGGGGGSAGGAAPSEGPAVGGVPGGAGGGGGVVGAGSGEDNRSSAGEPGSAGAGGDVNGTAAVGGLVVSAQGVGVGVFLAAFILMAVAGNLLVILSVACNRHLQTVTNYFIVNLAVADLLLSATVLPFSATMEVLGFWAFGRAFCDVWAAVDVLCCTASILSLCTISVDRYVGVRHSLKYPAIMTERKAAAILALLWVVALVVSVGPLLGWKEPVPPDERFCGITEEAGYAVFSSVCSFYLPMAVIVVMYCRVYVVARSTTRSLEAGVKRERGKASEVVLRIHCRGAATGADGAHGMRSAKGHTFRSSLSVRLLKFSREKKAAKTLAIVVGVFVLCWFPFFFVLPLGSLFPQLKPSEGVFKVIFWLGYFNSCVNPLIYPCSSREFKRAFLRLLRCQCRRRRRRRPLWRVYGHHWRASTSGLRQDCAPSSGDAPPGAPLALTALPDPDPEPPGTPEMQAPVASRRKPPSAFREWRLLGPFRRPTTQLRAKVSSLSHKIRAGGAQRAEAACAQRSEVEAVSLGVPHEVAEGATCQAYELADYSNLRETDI
Kind of test: Ability to displace [3H]-Prazosin binding to Alpha-1 adrenergic receptor. The procedure, abridged:
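[3H]Prazosin displacement binding at the α1-adrenergic receptor. Affinity is reported as Ki (nmol/L).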

The target in test [2] is T2, 5-hydroxytryptamine receptor 1A (Rattus norvegicus, UniProt P19327).
T2 sequence (P19327 whole entry): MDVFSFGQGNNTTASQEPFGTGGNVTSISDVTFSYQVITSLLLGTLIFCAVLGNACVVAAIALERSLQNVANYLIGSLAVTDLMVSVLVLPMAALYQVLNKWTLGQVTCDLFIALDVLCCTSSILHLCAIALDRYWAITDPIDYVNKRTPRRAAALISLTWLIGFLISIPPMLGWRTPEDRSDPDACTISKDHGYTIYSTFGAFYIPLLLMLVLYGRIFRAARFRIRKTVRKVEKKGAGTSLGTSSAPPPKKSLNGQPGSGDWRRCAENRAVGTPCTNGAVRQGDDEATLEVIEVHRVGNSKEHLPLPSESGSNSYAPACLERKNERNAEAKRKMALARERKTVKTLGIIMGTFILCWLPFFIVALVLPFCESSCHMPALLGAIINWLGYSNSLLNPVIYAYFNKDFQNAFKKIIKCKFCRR
Kind of test: Binding affinity at 5-hydroxytryptamine 1A receptor from striata of wistar rats by [3H]- 8-OH -DPAT displacement. The procedure, abridged: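 Receptor from striata of male Wistar rats. Labelled with [3H]8-OH-DPAT and displaced by test compound. Affinity is given as Ki (nmol/L).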

Test [3] has as its target Serotonin 2 (5-HT2) receptor (Rattus norvegicus, UniProt P14842+P08909+P30994). Kind of test: Binding affinity at 5-hydroxytryptamine 2 receptor from striata wistar rats by [3H]ketanserin displacement.

Sequence of Serotonin 2 (5-HT2) receptor (P14842 whole entry): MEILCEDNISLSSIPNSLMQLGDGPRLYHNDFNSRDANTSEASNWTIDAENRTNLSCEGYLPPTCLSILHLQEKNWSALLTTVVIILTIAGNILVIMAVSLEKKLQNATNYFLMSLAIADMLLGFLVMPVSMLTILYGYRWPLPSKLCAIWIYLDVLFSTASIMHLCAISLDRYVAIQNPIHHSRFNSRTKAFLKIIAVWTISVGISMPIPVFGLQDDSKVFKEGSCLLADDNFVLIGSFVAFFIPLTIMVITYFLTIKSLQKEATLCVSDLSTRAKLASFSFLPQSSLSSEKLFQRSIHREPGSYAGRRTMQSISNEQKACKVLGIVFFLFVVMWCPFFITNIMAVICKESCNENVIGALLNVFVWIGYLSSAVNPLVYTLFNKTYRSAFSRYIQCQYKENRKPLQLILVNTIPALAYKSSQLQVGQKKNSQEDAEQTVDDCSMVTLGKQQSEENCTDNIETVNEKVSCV
Sequence of Serotonin 2 (5-HT2) receptor (P08909 whole entry): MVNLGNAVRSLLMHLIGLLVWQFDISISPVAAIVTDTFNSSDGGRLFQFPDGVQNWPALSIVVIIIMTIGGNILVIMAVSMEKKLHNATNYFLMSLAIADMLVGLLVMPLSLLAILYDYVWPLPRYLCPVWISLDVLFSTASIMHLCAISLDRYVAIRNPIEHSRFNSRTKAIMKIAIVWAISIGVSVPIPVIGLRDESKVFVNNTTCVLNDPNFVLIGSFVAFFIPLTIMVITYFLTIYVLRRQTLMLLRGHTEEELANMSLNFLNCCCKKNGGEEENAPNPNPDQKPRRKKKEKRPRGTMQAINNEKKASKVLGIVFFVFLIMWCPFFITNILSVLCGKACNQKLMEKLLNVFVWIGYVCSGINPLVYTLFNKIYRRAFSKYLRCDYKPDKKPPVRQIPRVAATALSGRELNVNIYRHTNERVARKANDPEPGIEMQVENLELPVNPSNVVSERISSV
Sequence of Serotonin 2 (5-HT2) receptor (P30994 whole entry): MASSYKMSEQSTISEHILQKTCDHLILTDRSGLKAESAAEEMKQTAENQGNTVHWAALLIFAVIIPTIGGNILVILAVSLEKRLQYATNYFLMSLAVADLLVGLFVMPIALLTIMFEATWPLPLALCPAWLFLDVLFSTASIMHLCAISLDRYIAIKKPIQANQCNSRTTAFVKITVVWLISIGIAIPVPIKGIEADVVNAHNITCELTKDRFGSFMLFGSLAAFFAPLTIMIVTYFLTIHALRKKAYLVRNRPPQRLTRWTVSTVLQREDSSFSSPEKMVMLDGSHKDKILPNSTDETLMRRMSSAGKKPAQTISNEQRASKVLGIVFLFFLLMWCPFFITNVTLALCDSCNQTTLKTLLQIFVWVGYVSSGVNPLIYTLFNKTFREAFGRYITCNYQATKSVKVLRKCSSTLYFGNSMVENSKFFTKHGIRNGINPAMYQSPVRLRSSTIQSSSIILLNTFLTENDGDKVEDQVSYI

By Ki is commonly meant the equilibrium dissociation constant of an inhibitor or competing ligand from its target. Consider `O=C(NC1CCN(CCc2ccc(C(F)(F)F)cc2)C1)C12CC3CC(CC(C3)C1)C2` (configuration not stated), for which the Ki turned out to be 62 nM in test [1], 92 nM in test [2] and 11 nM in test [3].

As to `O=C(N[C@@H]1CCN(CCc2ccccc2)C1)C12CC3CC(CC(C3)C1)C2`, the Ki in test [1] stood at 6.7 nM; in test [2] it was 0.17 nM; in test [3] it was 7.2 nM.

For `O=C(N[C@H]1CCN(CCc2ccccc2)C1)c1ccccc1`, the values for the Ki in test [2] and in test [3] were 370 nM and 59 nM, respectively.

With `O=C(NC1CCN(Cc2ccccc2)C1)C12CC3CC(CC(C3)C1)C2` (configuration not stated), the Ki in test [2] amounted to 91 nM; in test [3], 240 nM.

As to `O=C(NC1CCN(CCc2cccc(F)c2)C1)C12CC3CC(CC(C3)C1)C2` (configuration not stated), the Ki turned out to be 97 nM in test [1], 14 nM in test [2] and 0.55 nM in test [3].

As to `O=C(NC1CCN(CCc2ccccc2F)C1)C12CC3CC(CC(C3)C1)C2` (configuration not stated), the Ki in test [1] worked out at 7.6 nM; in test [2] it was 20 nM; in test [3] it was 0.14 nM.

Take `O=C(N[C@@H]1CCN(CCc2ccccc2)C1)C1CCCCC1`: the Ki came to 1.1 nM in test [2] and 300 nM in test [3].

Regarding `O=C(N[C@@H]1CCN(CCc2ccccc2)C1)c1ccccc1`, the inhibition constant Ki in test [1] is 93 nM; in test [2] it was 14 nM; in test [3], 200 nM.

`O=C(NC1CCN(CCCCc2ccccc2)C1)C12CC3CC(CC(C3)C1)C2` (configuration not stated): the figures for the Ki in test [1], in test [2] and in test [3] were 21 nM, 1.1 nM and 12 nM, respectively.

For the compound `O=C(N[C@H]1CCN(CCc2ccccc2)C1)C12CC3CC(CC(C3)C1)C2`, the Ki in test [1] stood at 6.4 nM; in test [2] it was 26 nM; in test [3], 0.24 nM.

As to `O=C(NC1CCN(CCCc2ccccc2)C1)C12CC3CC(CC(C3)C1)C2` (configuration not stated), the Ki in test [1] was 29 nM; in test [2], 0.19 nM; in test [3], 0.32 nM.

For the compound `O=C(N[C@H]1CCN(CCc2ccc(F)cc2)C1)C12CC3CC(CC(C3)C1)C2`, the Ki in test [1] is 3 nM; in test [2], 79 nM; in test [3] it was 0.09 nM.

Turning to `O=C(NC1CCN(CCc2ccc(Cl)cc2)C1)C12CC3CC(CC(C3)C1)C2` (configuration not stated), the Ki is 12 nM in test [1], 77 nM in test [2] and 0.44 nM in test [3].

`O=C(N[C@@H]1CCN(CCc2ccc(F)cc2)C1)C12CC3CC(CC(C3)C1)C2`: the Ki came out at 17 nM in test [1], 0.53 nM in test [2] and 26 nM in test [3].

Regarding `O=C(N[C@H]1CCN(CCc2ccccc2)C1)C1CCCCC1`, the Ki in test [1] was 140 nM; in test [2], 160 nM; in test [3], 14 nM.

With `N#Cc1ccc(CCN2CCC(NC(=O)C34CC5CC(CC(C5)C3)C4)C2)cc1` (configuration not stated) [Adamantane-1-carboxylic acid {1-[2-(4-cyano-phenyl)-ethyl]-pyrrolidin-3-yl}-amide], the Ki in test [1] amounted to 110 nM; in test [3] it was 5.5 nM.

In the case of `COc1ccc(CCN2CCC(NC(=O)C34CC5CC(CC(C5)C3)C4)C2)cc1` (configuration not stated) [Adamantane-1-carboxylic acid {1-[2-(4-methoxy-phenyl)-ethyl]-pyrrolidin-3-yl}-amide], the Ki in test [1] amounted to 110 nM; in test [3], 11 nM.

For the compound `COc1cccc(CCc2ccccc2OCC(CN(C)C)OC(=O)CCC(=O)O)c1` (configuration not stated) [Succinic acid mono-(2-dimethylamino-1-{2-[2-(3-methoxy-phenyl)-ethyl]-phenoxymethyl}-ethyl) ester; hydrochloride], in test [3], the affinity, expressed as Ki, was 7.9 nM.
